Source: PubChem (Johns Hopkins Ion Channel Center)
MrgX1 antagonist: human MrgX1 receptor antagonism, primary screen; MRGX1-HEK293 calcium flux, Fluo-4, BAM8-22 antagonism; active compounds read low; 1.3% of 310,000 active; B-score at 10 µM; Q96LB2;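 active means calcium-response B-score plate-corrected more than 3 library SD below zero, starting fluorescence within 5 deviations, no agonist response on first addition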;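 further: peak minus trough fluorescence over baseline after final BAM8-22 challenge near maximal dose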
Target sequence (Q96LB2 whole entry, looked up): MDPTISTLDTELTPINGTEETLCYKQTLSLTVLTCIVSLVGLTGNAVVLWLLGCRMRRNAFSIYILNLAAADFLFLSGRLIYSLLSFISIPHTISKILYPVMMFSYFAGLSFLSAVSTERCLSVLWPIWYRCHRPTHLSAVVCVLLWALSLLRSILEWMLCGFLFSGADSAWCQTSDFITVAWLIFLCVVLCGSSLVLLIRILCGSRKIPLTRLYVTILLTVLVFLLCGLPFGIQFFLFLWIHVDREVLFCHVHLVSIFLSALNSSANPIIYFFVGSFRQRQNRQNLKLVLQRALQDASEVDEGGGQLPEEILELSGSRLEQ
MrgX1 allo act: allosterically activates human MrgX1 receptor signaling | MrgX1-HEK293, Fluo-4 calcium flux, FDSS; active compounds read high | Q96LB2 | 0.63% of 310,000 active | B-score at 10 µM | AID 588675;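 active means plate-corrected calcium response at least 3 library SD above typical, normal starting fluorescence, not activating the receptor alone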;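 further: compound read alongside a low EC10 to EC30 dose of BAM8-22 agonist; peak minus trough fluorescence over baseline measured at the second addition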
RGS4 act: RGS4 potentiation or activation. AID 463111. 0.92% of 310,000 active. B-score at 10 µM. HEK293 M3R/inducible RGS4, carbachol calcium flux Fluo4; active compounds read low;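 active means B-score of the integrated calcium signal more than 4 SD below the library mean, with starting fluorescence not abnormally high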;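 further: negative B-score means reduced calcium response which marks RGS4 activation or potentiation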
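Material: Inducible-RGS4 HEK293 cells carrying M3 receptor; also added: carbachol at ECmax as muscarinic agonist stimulus; incubation: compound preincubation 20 min at room temperature before agonist; signal: Fluo4-AM (2 µM) calcium-flux fluorescence, kinetic read; measure: integrated calcium ratio converted to B score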
MrgX1 agonist: activates human MrgX1 receptor signaling. MrgX1-HEK293 cells, Fluo-4 calcium fluorescence, agonist mode; active compounds read high. B-score at 10 µM. 0.44% of 310,000 active. AID 588627;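 active means calcium response B-score plate-corrected fluorescence ratio at least 3 library SD, with starting fluorescence B-score inside 5 SD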
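Material: HEK293 cells stably expressing human MrgX1 receptor | Quantity: 15,000 cells per well | Times: Cells plated overnight, dye loaded 0.5 h 37 °C, 0.5 h room temperature | Measured by: Kinetic Fluo-4 NW fluorescence of intracellular calcium | Control set: Positive and negative controls per plate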
RGS4 block: inhibitors of human RGS4; P49798; HEK293 M3R/RGS4 inducible, Fluo-4 calcium flux; active compounds read high; triggered by carbachol at its EC20; B-score at 10 µM; 0.45% of 310,000 active; AID 463165;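 active means B-score, a plate-corrected calcium signal, over three deviations above library mean, with baseline fluorescence within five deviations of library mean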;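 further: RGS4 expression induced by doxycycline in cells with stable M3 receptor; B-score is computed from the integrated fluorescence ratio over baseline after carbachol; higher B-score means a larger calcium signal and so more RGS4 inhibition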
Target sequence (P49798 whole entry, looked up): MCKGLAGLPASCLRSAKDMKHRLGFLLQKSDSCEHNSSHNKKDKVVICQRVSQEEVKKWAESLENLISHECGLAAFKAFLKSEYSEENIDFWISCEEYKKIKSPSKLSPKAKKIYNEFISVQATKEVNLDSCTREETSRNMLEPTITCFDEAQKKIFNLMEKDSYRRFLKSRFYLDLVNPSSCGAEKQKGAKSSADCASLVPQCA
Numbers without * were called inactive. In the library only some 3.5% were active in any assay of this set; here they are far more common.

For Clc1cccc(Cl)c1/C=C/c1nc2ccccc2[nH]1 the results were MrgX1 antagonist inactive, MrgX1 allo act 7.75*, RGS4 act inactive, MrgX1 agonist inactive and RGS4 block inactive.
Cc1ccc(CN2CCNC(=O)C2CC(=O)N(C)C2CCCCC2)cc1 (configuration not stated) was read as MrgX1 antagonist inactive, MrgX1 allo act inactive, RGS4 act inactive, MrgX1 agonist inactive and RGS4 block inactive.
Cc1ccc(CNC(=O)C2CCCN2S(=O)(=O)c2ccc(F)cc2)cc1 (configuration not stated) was read as MrgX1 antagonist inactive, MrgX1 allo act inactive, RGS4 act inactive, MrgX1 agonist inactive and RGS4 block inactive.
O=C(O)c1ccccc1-c1ccccc1C(=O)Nc1ccc(-c2nc3cc(Cl)ccc3o2)cc1 was read as MrgX1 antagonist -5.55*, MrgX1 allo act inactive, RGS4 act inactive, MrgX1 agonist inactive and RGS4 block inactive.
For Cc1cccc2[nH]c3c(=O)n(CCN4CCNCC4)cnc3c12 the results were MrgX1 antagonist inactive, MrgX1 allo act inactive, RGS4 act inactive, MrgX1 agonist inactive and RGS4 block inactive.
For Cc1c(NC(=O)Nc2ccc(F)cc2F)c(=O)n(-c2ccccc2)n1C the results were MrgX1 antagonist inactive, MrgX1 allo act inactive, RGS4 act inactive, MrgX1 agonist inactive and RGS4 block inactive.
`O=C(O)c1ccccc1/C=N/Nc1nc(N2CCCCC2)nc(N2CCCCC2)n1` gave MrgX1 antagonist -6.58*, MrgX1 allo act inactive, RGS4 act inactive, MrgX1 agonist inactive and RGS4 block inactive.
Cc1cc(NC(=O)CSCC(=O)OC(C)C(=O)c2cc(C)c(C)cc2C)no1 (configuration not stated) was read as MrgX1 antagonist inactive, MrgX1 allo act inactive, RGS4 act inactive, MrgX1 agonist inactive and RGS4 block inactive.
For CC(=O)NN(O)C1N(C)C(=O)N(Cc2ccccc2)C1(C)C (configuration not stated) the results were MrgX1 antagonist inactive, MrgX1 allo act inactive, RGS4 act inactive, MrgX1 agonist inactive and RGS4 block inactive.
Cc1cccc(-n2c(CNC(=O)c3ccc(S(=O)(=O)N(C)C)cc3)nnc2SCC(=O)Nc2ccc(F)cc2)c1 was read as MrgX1 antagonist inactive, MrgX1 allo act inactive, RGS4 act -8.1*, MrgX1 agonist inactive and RGS4 block inactive.
`COc1ccc(CNC(=O)CNC(=O)c2ccc(Br)o2)cc1OC` gave MrgX1 antagonist inactive, MrgX1 allo act inactive, RGS4 act inactive, MrgX1 agonist inactive and RGS4 block inactive.
For CCOC(=O)CSc1nc2c(sc(=S)n2-c2ccccc2OC)c(=O)n1Cc1ccco1 the results were MrgX1 antagonist inactive, MrgX1 allo act inactive, RGS4 act inactive, MrgX1 agonist 39.7* and RGS4 block inactive.
`CCN(CC)C1CCN(C(=O)c2cc(COc3ccc(F)cc3Cl)on2)C1` (configuration not stated) gave MrgX1 antagonist inactive, MrgX1 allo act inactive, RGS4 act -7.03*, MrgX1 agonist inactive and RGS4 block inactive.
Screening CCOC(=O)CC(=O)CSc1nc(C)cc(-c2cccnc2)c1C#N returned MrgX1 antagonist inactive, MrgX1 allo act inactive, RGS4 act inactive, MrgX1 agonist inactive and RGS4 block inactive.
`C#CCOCCOCCOCCNc1nc(N2CCN(C(=O)CCCCCCCCCCNC(=O)[C@H](CCCCN)n3cc(C)nn3)CC2)nc(N2CCN(C(=O)CCCCCCCCCCNC(=O)[C@H](CCCN=C(N)N)n3cc(C[C@@H](C)CC)nn3)CC2)n1` gave MrgX1 antagonist inactive, MrgX1 allo act inactive and MrgX1 agonist 104*.
Screening Cc1c(NS(=O)(=O)c2cccc(C(=O)NCc3ccc(Cl)cc3)c2)c(=O)n(-c2ccccc2)n1C returned MrgX1 antagonist -5.97*, MrgX1 allo act inactive, RGS4 act inactive, MrgX1 agonist inactive and RGS4 block inactive.
Screening Cc1ccc(C(=O)Nc2ccccc2N2CCCC2)cc1 returned MrgX1 antagonist inactive, MrgX1 allo act inactive, RGS4 act inactive, MrgX1 agonist inactive and RGS4 block inactive.
COC(=O)N/N=C/c1c(C)c(C(=O)c2ccc(F)cc2)n2ccccc12 was read as MrgX1 antagonist inactive, MrgX1 allo act inactive, RGS4 act inactive, MrgX1 agonist inactive and RGS4 block inactive.
Screening CC(C)(O)C(=O)NNC(=S)NCc1ccco1 returned MrgX1 antagonist -5.35*, MrgX1 allo act inactive, RGS4 act inactive, MrgX1 agonist inactive and RGS4 block inactive.
Cc1ccc(-c2nc3ccccc3nc2-c2ccccc2)cc1 was read as MrgX1 antagonist inactive, MrgX1 allo act inactive, RGS4 act inactive, MrgX1 agonist inactive and RGS4 block inactive.
Screening O=S(=O)(CCSc1ccccn1)c1nc2ccccc2s1 returned MrgX1 antagonist inactive, MrgX1 allo act inactive, RGS4 act inactive, MrgX1 agonist 34.1* and RGS4 block inactive.
Screening CSc1nc(N)nc(-c2cccs2)c1C#N returned MrgX1 antagonist inactive, MrgX1 allo act inactive, RGS4 act inactive, MrgX1 agonist inactive and RGS4 block inactive.
`CCOC(=O)C1=C(CS(=O)(=O)c2ccccc2)NC(=O)NC1c1ccc(OC)c(OC)c1` (configuration not stated) gave MrgX1 antagonist inactive, MrgX1 allo act inactive, RGS4 act inactive, MrgX1 agonist inactive and RGS4 block inactive.
Screening COc1ccc(NC(=O)C(=O)NCC(c2ccco2)N2CCc3ccccc3C2)cc1OC (configuration not stated) returned MrgX1 antagonist inactive, MrgX1 allo act inactive, RGS4 act inactive, MrgX1 agonist inactive and RGS4 block inactive.
Screening CN1C2CCC1/C(=C\c1ccc(F)cc1)C(=O)/C2=C/c1ccc(F)cc1 returned MrgX1 antagonist inactive, MrgX1 allo act 7.03*, RGS4 act inactive, MrgX1 agonist inactive and RGS4 block inactive.
For CCc1ccc(NC(=O)c2ccccc2Br)cc1 the results were MrgX1 antagonist inactive, MrgX1 allo act inactive, RGS4 act inactive, MrgX1 agonist inactive and RGS4 block inactive.
For Cc1ccc(C)c(N2CC(O)(c3cccs3)[N+]3=C2CCCC3)c1 (configuration not stated) the results were MrgX1 antagonist inactive, MrgX1 allo act inactive, RGS4 act inactive, MrgX1 agonist inactive and RGS4 block inactive.
For Cc1cc(C(=O)COc2ccccc2Cl)c(C)n1-c1ccc2c(c1)OCO2 the results were MrgX1 antagonist inactive, MrgX1 allo act inactive, RGS4 act -7.51*, MrgX1 agonist inactive and RGS4 block inactive.
`CC(/C=C1\SC(=S)N(NS(=O)(=O)c2ccccc2)C1=O)=C\c1ccccc1` gave MrgX1 antagonist -8.8*, MrgX1 allo act inactive, RGS4 act inactive, MrgX1 agonist inactive and RGS4 block inactive.
Screening Cc1nn(C)c(C)c1S(=O)(=O)NC1CCCC1 returned MrgX1 antagonist inactive, MrgX1 allo act inactive, RGS4 act inactive, MrgX1 agonist inactive and RGS4 block inactive.
